GPR7 antag: blocks human GPR7 receptor signaling | P48145 | GPR7-expressing cells, fluorescence antagonist assay | inhibition, % at 4.4 µM | 290,000 tested, 1.1% active; in the data active means inhibition above about 16%, passing the limit was not always enough;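 further: cells stimulated with the agonist NPW; 0% = agonist with vehicle and 100% = vehicle without agonist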
Target sequence (P48145 whole entry, looked up): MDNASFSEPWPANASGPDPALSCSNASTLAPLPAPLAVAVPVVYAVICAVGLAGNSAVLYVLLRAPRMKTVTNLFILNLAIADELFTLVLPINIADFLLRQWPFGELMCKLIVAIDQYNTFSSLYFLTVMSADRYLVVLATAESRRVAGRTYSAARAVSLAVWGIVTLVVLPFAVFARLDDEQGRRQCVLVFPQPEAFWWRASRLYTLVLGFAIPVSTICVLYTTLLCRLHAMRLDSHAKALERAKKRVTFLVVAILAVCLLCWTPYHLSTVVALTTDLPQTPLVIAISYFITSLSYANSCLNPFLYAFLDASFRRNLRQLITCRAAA
Jurkat NFkB inh: inhibitors of the PMA/ionomycin-induced NF-kB reporter in Jurkat cells. PMA/ionomycin-induced NF-kB luciferase reporter, luminescence. 330,000 tested, 0.53% active. inhibition, % at 4 µM. AID 435003; in the data active means inhibition above about 50%
HSF1 inhib: HSF1 inhibition. NIH3T3-HGL HSE-luciferase, MG132-induced, luminescence 8 h; hits give low values. activity change, negative = inhibition, % at 7.5 µM (by protocol). 300,000 tested, 0.77% active. AID 2098;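 active means more than half of replicate wells show activity change below -50%, luminescence cut by over half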;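 further: luciferase reports HSF-1 transcriptional activity via heat shock element; 0% = median of DMSO wells and -100% = zero luminescence signal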
HSF-1 act: increases HSF-1 driven luciferase reporter signal. NIH3T3-HGL HSF-1 luciferase reporter, MG132, 8 h; 100% = twice DMSO control signal. activation, % at 9 µM. 300,000 tested, 1.7% active;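 active means mean replicate activation of at least 50% with a set share of replicates each reaching 50%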;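 further: 0% = median of the neutral control wells and 100% = twice that signal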
T cruzi inh: T. cruzi replication inhibition; T. cruzi beta-gal in NIH3T3, luminescence, 90 h; inhibition, % (concentration not given with the values); 300,000 tested, 1.4% active; AID 1885;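 active means mean inhibition across valid replicates above about 55%, limit read from the data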;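 further: signal also drops with host cell toxicity which is not excluded here; 0% = plate median of DMSO wells and 100% = zero luminescence signal; higher percent means less beta-gal luminescence so fewer parasites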
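Material: NIH/3T3 host cells with β-galactosidase reporter T. cruzi; Input: 5,000 host fibroblasts per well; Medium: DMEM, 2% fetal bovine serum; Compound: 50 nL DMSO compound solution per well; Schedule: 3 h host attachment, then at least 90 h co-culture; Detection: luminescent β-galactosidase signal after 60 min lysis.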
697 NFkB inh: lowers PMA/ionomycin-induced NF-kB signal in 697 B cells; AID 435022; 330,000 tested, 0.33% active; inhibition, % at 4 µM; 697 B-cell NF-kB luciferase reporter, 16 h; in the data active means inhibition above about 35%
* hit, by the source's call; . = not tested or not shown. This is a sample that favours compounds with a hit; in the whole collection about 4.8% have one here.

SMILES | GPR7 antag | Jurkat NFkB inh | HSF1 inhib | HSF-1 act | T cruzi inh | 697 NFkB inh
COc1ccccc1NC(=O)c1ccc2c(c1)CCN2S(C)(=O)=O | -5 | 11 | 0 | 12 | 3 | 11
COCc1cc(CN2CCN(CCc3ccccc3)C(CCO)C2)ccc1OC (stereo not drawn) | -4 | 4 | 155 | 190* | 4 | 9
CCOC(=O)c1ccccc1Nc1cn(C(C)=O)c2ccccc12 | -16 | -5 | -1 | 17 | -11 | -8
O=C(CSc1cccc2cccnc12)Nc1ccccc1F | -4 | -3 | 3 | 10 | 9 | 12
CCCC(=O)NC(c1ccco1)c1cc([N+](=O)[O-])c2cccnc2c1O (stereo not drawn) | -10 | 10 | -5 | -1 | -13 | 5
CC(=O)N(Cc1ccco1)C1(C(=O)NC2CCCCC2)CCCCC1 | 16 | 19 | 3 | -10 | 0 | 6
N#CCSc1nc2ccccc2c2nc3ccccc3n12 | -4 | -28 | 36 | 68* | -9 | -36
CCCc1nc2oc3ccccc3c(=O)c2c(=O)n1CCCOC | -14 | -23 | -1 | -5 | -3 | -13
CS(=O)(=O)c1ccc2nc(NC(=O)Nc3cccc(Cl)c3)sc2c1 | 8 | -44 | 46 | 99* | 2 | -67
CCOCCCn1c(=N)c(C(=O)NCc2ccc3c(c2)OCO3)cc2c(=O)n3cccc(C)c3nc21 | 0 | 0 | -5 | 9 | 58* | 33
COc1cccc(Sc2ccccc2/C=N/NC(N)=O)c1 | 2 | 25 | 20 | 57* | -47 | -55
O=C(COC(=O)c1c2c(nc3ccccc13)/C(=C\c1cccs1)CCC2)Nc1ccccc1 | -2 | 0 | 12 | 16 | 74* | -26
COC(=O)c1cc(-c2cccc(OC)c2)c2c(=O)[nH]c(=O)n(C)c2n1 | -14 | -4 | 4 | -5 | 9 | -23
O=C(NNc1ccccc1)C(=O)NNS(=O)(=O)c1ccc(CCCl)cc1 | -5 | -3 | 8 | 30 | 72* | 1
Cc1ccc(N(C)S(=O)(=O)c2c[nH]c3ccc([N+](=O)[O-])cc23)cc1 | -5 | 8 | 4 | -6 | -6 | 10
Cc1ccc(CSc2nccc(-c3c(C)nc4ccccn34)n2)cc1 | -5 | 44 | -8 | 2 | -18 | -70
CCc1ccccc1NNC(=O)c1snnc1C | -15 | 3 | -2 | 4 | 8 | 0
Cc1nn(-c2ccc([N+](=O)[O-])cc2)c2c1C(c1cccc(Br)c1)N1C(=N2)C(=O)Nc2ccccc21 (stereo not drawn) | -3 | 39 | -3 | -10 | 82* | 26
CCOC(=O)C1(Cc2cccc(OC)c2)CCCN(Cc2c(C)nn(C(C)C)c2C)C1 (stereo not drawn) | -11 | -1 | -5 | -16 | 64* | 12
COc1ccc(NC(=O)Cc2ccc(C)c(C)c2)cc1Cl | -1 | -10 | -8 | 18 | -7 | 0
COC(=O)c1c(NC(C)=O)sc(C(=O)Nc2ccccc2)c1C | 4 | -51 | 5 | 12 | 0 | -65
COc1ccc(N2CCN(CC(O)COCCOc3ccc(Br)cc3)CC2)cc1 (stereo not drawn) | -10 | 1 | -66* | -74 | 42 | -16
O=C(/C=C/c1ccc2c(c1)OCO2)Nc1nc(-c2ccccc2)cs1 | 2 | 15 | 7 | 13 | 14 | -8
CN(C)c1ccc(NS(=O)(=O)c2ccc(-c3csnn3)cc2)cc1 | -8 | 17 | -35 | -33 | -1 | 1
CCCOc1ccc(C(=O)NCC(C)(C)N2CCOCC2)cc1 | -9 | 1 | -6 | -11 | 5 | 2
SMILES | GPR7 antag | Jurkat NFkB inh | HSF1 inhib | HSF-1 act | T cruzi inh | 697 NFkB inh
CCOc1cc2c(cc1OCC)C(c1ccc(OC)cc1)N(c1ccccc1)C(=O)C2 (stereo not drawn) | -13 | -12 | -85* | -90 | 24 | -14
CC(=O)N1N=C(c2ccccc2)OC1c1ccc([N+](=O)[O-])s1 (stereo not drawn) | -14 | -2 | 3 | 18 | 84* | -4
Cn1c(=O)c(/C=C/c2ccc(F)cc2)nc2ccccc21 | 7 | . | 46 | 60* | 39 | .
O=C(NCc1ccc(Cl)cc1)C(=O)N/N=C/c1ccc(Br)cc1 | 3 | 32 | 1 | 9 | -1 | 7
CCN(CC)S(=O)(=O)c1cccc(NC(=O)/C=C/c2ccc([N+](=O)[O-])cc2)c1 | -3 | -4 | 14 | 70* | -7 | -41
Cc1cc(C)nc(NC(=O)c2ccc(C)c([N+](=O)[O-])c2)n1 | -5 | -14 | -72* | -81 | 1 | -8
COC(=O)[C@]1(C)CCC[C@@]2(C)C3CC[C@@]4(C)C[C@]3(CCC21)CC(=O)N4Cc1ccc(OC)cc1 (stereo partly drawn) | . | 7 | . | . | . | -3
NC(=O)C1CCN(C(=O)c2ccc3c(=O)n(Cc4ccco4)c(SCC(=O)c4ccc(F)cc4)nc3c2)CC1 | 4 | 1 | 0 | 9 | 4 | 25
CCOc1ccc(C(=O)C[n+]2cccc3cc(C)ccc32)cc1 | 2 | 18 | 1 | 9 | 68* | -4
CCc1ccc(OCCNC(=O)c2ccccc2SCc2ccc(F)cc2)cc1 | -12 | 2 | 9 | 28 | 57* | 6
COCCCNC(=S)Nc1ccc(S(=O)(=O)Nc2cc(OC)nc(OC)n2)cc1 | -14 | 13 | 2 | -14 | -6 | 14
CCC(/C=N/NC(=O)C(N)=O)CC | -4 | -17 | 0 | 2 | 12 | -7
c1coc(-c2nnc(SCc3cn4ccccc4n3)o2)c1 | 20 | -8 | 6 | -4 | -8 | 17
Brc1c(CSc2nc3ccccc3s2)nc2ncccn12 | 3 | -78 | 22 | 66* | -1 | -140
COc1cc(Cl)ccc1NC(=S)N(CCN1CCOCC1)C1CCN(C(C)=O)CC1 | 3 | 2 | -7 | -6 | -2 | 4
O=C(Cc1ccccc1)Nc1cc(Cl)ccc1Sc1ccccc1 | -5 | -4 | 29 | 58* | 15 | 6
CCOc1ccc(Oc2c(/C=N/NC(=O)C3CC3)c(C)nn2-c2ccccc2)cc1 | -4 | -3 | 6 | 8 | 6 | -22
O=C(O)c1cc(NC(=O)c2ccc(Cl)c([N+](=O)[O-])c2)cc(C(=O)O)c1 | 5 | 4 | -2 | -5 | -6 | 6
O=C(NCc1cccnc1)c1cc2ccccc2oc1=O | 7 | -12 | -4 | 23 | 7 | 11
O=C(CCCCCn1c(=S)[nH]c2ccc(N3CCOCC3)cc2c1=O)NCc1ccc(Cl)cc1 | -10 | 12 | 1 | 17 | 7 | -6
C=CCN(C(=O)CCC(=O)Nc1cc(C)on1)C(C(=O)NC(C)(C)C)c1cccc(OC)c1OC (stereo not drawn) | -5 | 0 | 30 | 83* | 2 | 15
CC(C)[C@H](NC(=O)c1ccccc1Cl)C(=O)Nc1nc(-c2ccccn2)cs1 | -15 | 9 | -14 | -18 | 66* | -24
Cc1noc(NS(=O)(=O)c2ccc(NC(=O)C(CC(C)C)N3C(=O)c4ccccc4C3=O)cc2)c1C (stereo not drawn) | -15 | 1 | -6 | -27 | 6 | 18

Screening results from PubChem BioAssay.
